Assay: Adverse events regardless of attribution
Format: in vivo, human
Outline: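 Children with recurrent/refractory CNS tumours took oral drug once daily, continuously, in 28-day cycles. Dosing was stratified by EIACD use, with start/escalation levels 20–40 mg/m² (no EIACD) or 15–32 mg/m² (EIACD). Monitoring included weekly exam, serum chemistries, CBC and urine protein for 8 weeks, and TSH before each cycle. Events other than hypertension were graded by CTCAE v3, later v4.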

COc1cc2c(Oc3ccc4[nH]c(C)cc4c3F)ncnc2cc1OCCCN1CCCC1 [cediranib, Cediranib]
Anemia, events (patients) (grade 3 AE): 2(2) | Aspartate aminotransferase increased, events (patients) (grade 3 AE): 2(2) | Blurred vision, events (patients) (grade 3 AE): 1(1) | Capillary leak syndrome, events (patients) (grade 3 AE): 1(1) | Chest wall pain, events (patients) (grade 3 AE): 1(1) | Confusion, events (patients) (grade 3 AE): 1(1) | Dehydration, events (patients) (grade 3 AE): 4(4) | Depressed level of consciousness, events (patients) (grade 3 AE): 2(2) | Diarrhea, events (patients) (grade 3 AE): 3(3) | Dysphasia, events (patients) (grade 3 AE): 2(2) | Enterocolitis, events (patients) (grade 3 AE): 1(1) | Eye disorders - Other, specify, events (patients) (grade 3 AE): 1(1) | Fatigue, events (patients) (grade 3 AE): 4(4) | Headache, events (patients) (grade 3 AE): 7(5) | Hydrocephalus, events (patients) (grade 3 AE): 2(2) | Hyperkalemia, events (patients) (grade 3 AE): 1(1) | Hypermagnesemia, events (patients) (grade 3 AE): 1(1) | Hypernatremia, events (patients) (grade 3 AE): 2(1) | Hypertension, events (patients) (grade 3 AE): 10(10) | Hypertriglyceridemia, events (patients) (grade 3 AE): 1(1) | Hypokalemia, events (patients) (grade 3 AE): 3(2) | Hyponatremia, events (patients) (grade 3 AE): 5(5) | Lipase increased, events (patients) (grade 3 AE): 1(1) | Lymphocyte count decreased, events (patients) (grade 3 AE): 5(3) | Mucositis oral, events (patients) (grade 3 AE): 1(1) | Nausea, events (patients) (grade 3 AE): 3(3) | Neutrophil count decreased, events (patients) (grade 3 AE): 2(2) | Oral pain, events (patients) (grade 3 AE): 2(2) | Palmar-plantar erythrodysesthesia syndrome, events (patients) (grade 3 AE): 3(3) | Peripheral motor neuropathy, events (patients) (grade 3 AE): 2(2) | Proteinuria, events (patients) (grade 3 AE): 3(3) | Reversible posterior leukoencephalopathy syndrome, events (patients) (grade 3 AE): 1(1) | Seizure, events (patients) (grade 3 AE): 3(3) | Vomiting, events (patients) (grade 3 AE): 2(2) | Weight loss, events (patients) (grade 3 AE): 1(1) | White blood cell decreased, events (patients) (grade 3 AE): 1(1) | Alanine aminotransferase increased, events (patients) (grade 4 AE): 1(1) | Aspartate aminotransferase increased, events (patients) (grade 4 AE): 1(1) | Hypernatremia, events (patients) (grade 4 AE): 2(1) | Hyponatremia, events (patients) (grade 4 AE): 1(1) | Hypothyroidism, events (patients) (grade 4 AE): 1(1) | Lymphocyte count decreased, events (patients) (grade 4 AE): 1(1) | Nervous system disorders - Other, specify, events (patients) (grade 4 AE): 1(1) | Papilledema, events (patients) (grade 4 AE): 1(1) | Seizure, events (patients) (grade 4 AE): 1(1) | Abdominal pain, events (patients) (total AE): 11(11) | Acidosis, events (patients) (total AE): 7(5) | Alanine aminotransferase increased, events (patients) (total AE): 70(30) | Alkaline phosphatase increased, events (patients) (total AE): 4(3) | Anal mucositis, events (patients) (total AE): 1(1) | Anal pain, events (patients) (total AE): 1(1) | Anemia, events (patients) (total AE): 7(6) | Anorexia, events (patients) (total AE): 15(12) | Arthralgia, events (patients) (total AE): 1(1) | Aspartate aminotransferase increased, events (patients) (total AE): 45(23) | Back pain, events (patients) (total AE): 5(4) | Blood bilirubin increased, events (patients) (total AE): 18(10) | Blurred vision, events (patients) (total AE): 1(1) | Bone pain, events (patients) (total AE): 3(2) | Capillary leak syndrome, events (patients) (total AE): 1(1) | Cardiac troponin I increased, events (patients) (total AE): 1(1) | Chest wall pain, events (patients) (total AE): 2(2) | Cholesterol high, events (patients) (total AE): 1(1) | Chronic kidney disease, events (patients) (total AE): 1(1) | Confusion, events (patients) (total AE): 2(2) | Constipation, events (patients) (total AE): 9(4) | Cough, events (patients) (total AE): 5(4) | Creatinine increased, events (patients) (total AE): 5(3) | Dehydration, events (patients) (total AE): 8(7) | Depressed level of consciousness, events (patients) (total AE): 2(2) | Depression, events (patients) (total AE): 3(3) | Diarrhea, events (patients) (total AE): 63(32) | Dizziness, events (patients) (total AE): 5(3) | Dry mouth, events (patients) (total AE): 1(1) | Dry skin, events (patients) (total AE): 1(1) | Dyspepsia, events (patients) (total AE): 4(4) | Dysphasia, events (patients) (total AE): 3(3) | Edema face, events (patients) (total AE): 1(1) | Edema limbs, events (patients) (total AE): 2(2) | Endocrine disorders - Other, specify, events (patients) (total AE): 2(2) | Enterocolitis, events (patients) (total AE): 1(1) | Epistaxis, events (patients) (total AE): 6(5) | Eye disorders - Other, specify, events (patients) (total AE): 2(2) | Fatigue, events (patients) (total AE): 25(20) | Fecal incontinence, events (patients) (total AE): 2(2) | Fever, events (patients) (total AE): 3(3) | Flushing, events (patients) (total AE): 3(1) | GGT increased, events (patients) (total AE): 1(1) | Gastritis, events (patients) (total AE): 2(2) | Gastrointestinal disorders - Other, specify, events (patients) (total AE): 2(2) | Headache, events (patients) (total AE): 38(19) | Hematuria, events (patients) (total AE): 5(3) | Hemoglobin increased, events (patients) (total AE): 12(6) | Hoarseness, events (patients) (total AE): 1(1) | Hydrocephalus, events (patients) (total AE): 4(3) | Hypercalcemia, events (patients) (total AE): 6(3) | Hyperglycemia, events (patients) (total AE): 22(16) | Hyperkalemia, events (patients) (total AE): 4(4) | Hypermagnesemia, events (patients) (total AE): 15(9) | Hypernatremia, events (patients) (total AE): 16(5) | Hypertension, events (patients) (total AE): 59(38) | Hyperthyroidism, events (patients) (total AE): 2(2) | Hypertriglyceridemia, events (patients) (total AE): 1(1) | Hypoalbuminemia, events (patients) (total AE): 34(17) | Hypocalcemia, events (patients) (total AE): 26(16) | Hypoglycemia, events (patients) (total AE): 6(5) | Hypokalemia, events (patients) (total AE): 23(18) | Hypomagnesemia, events (patients) (total AE): 9(7) | Hyponatremia, events (patients) (total AE): 29(13) | Hypophosphatemia, events (patients) (total AE): 21(13) | Hypothyroidism, events (patients) (total AE): 21(15) | Hypoxia, events (patients) (total AE): 1(1) | INR increased, events (patients) (total AE): 1(1) | Intracranial hemorrhage, events (patients) (total AE): 4(4) | Investigations - Other, specify, events (patients) (total AE): 2(2) | Joint effusion, events (patients) (total AE): 1(1) | Leukoencephalopathy, events (patients) (total AE): 1(1) | Lipase increased, events (patients) (total AE): 2(1) | Lymphocyte count decreased, events (patients) (total AE): 31(13) | Malaise, events (patients) (total AE): 3(1) | Mucositis oral, events (patients) (total AE): 4(4) | Myalgia, events (patients) (total AE): 3(3) | Nausea, events (patients) (total AE): 25(16) | Nervous system disorders - Other, specify, events (patients) (total AE): 4(4) | Neutrophil count decreased, events (patients) (total AE): 23(11) | Non-cardiac chest pain, events (patients) (total AE): 3(3) | Oral pain, events (patients) (total AE): 4(4) | Pain in extremity, events (patients) (total AE): 9(7) | Pain, events (patients) (total AE): 4(4) | Palmar-plantar erythrodysesthesia syndrome, events (patients) (total AE): 17(7) | Papilledema, events (patients) (total AE): 1(1) | Pericardial effusion, events (patients) (total AE): 1(1) | Peripheral motor neuropathy, events (patients) (total AE): 4(4) | Platelet count decreased, events (patients) (total AE): 26(18) | Pleural effusion, events (patients) (total AE): 1(1) | Proteinuria, events (patients) (total AE): 40(21) | Rash acneiform, events (patients) (total AE): 2(2) | Rash maculo-papular, events (patients) (total AE): 6(5) | Rectal pain, events (patients) (total AE): 1(1) | Renal and urinary disorders - Other, specify, events (patients) (total AE): 1(1) | Respiratory, thoracic and mediastinal disorders - Other, specify, events (patients) (total AE): 2(2) | Reversible posterior leukoencephalopathy syndrome, events (patients) (total AE): 2(1) | Seizure, events (patients) (total AE): 7(6) | Serum amylase increased, events (patients) (total AE): 1(1) | Skin and subcutaneous tissue disorders - Other, specify, events (patients) (total AE): 2(2) | Skin ulceration, events (patients) (total AE): 2(2) | Stomach pain, events (patients) (total AE): 3(3) | Urinary frequency, events (patients) (total AE): 2(2) | Urinary retention, events (patients) (total AE): 3(3) | Vascular disorders - Other, specify, events (patients) (total AE): 2(2) | Voice alteration, events (patients) (total AE): 2(2) | Vomiting, events (patients) (total AE): 41(21) | Weight loss, events (patients) (total AE): 5(5) | White blood cell decreased, events (patients) (total AE): 23(14)

From publication PMC4561207 (Child's nervous system : ChNS : official journal of the …, 2015)
